# From PubChem BioAssay AID504653 (Molecular Libraries Program, Specialized Chemistry Center, …, 2011)
# The source made the active and inactive calls.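 The calls were made as follows: active = caspase 3/7 peak fold activation above 5 at a dose under 20 µM within 7 h; inactive = the rest.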
# System: SW403 caspase-3/7 Glo luminescence, 7 h
# Experiment: apoptosis induction by VCP inhibitors – cell-based, mechanism study for p97 inhibitor project (AID 504653)
# Settings: stronger effect = higher value
# Outline: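 Test system: SW403 cells. Incubation: 7 h compound exposure, then 1 h reagent incubation at room temperature. Detection: Caspase-3/7 Glo reagent, luminescence. Benchmarks: 1 % DMSO reference.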
row,Structure (SMILES),maximal fold activation
1,Brc1cccc(CNc2nc(NCc3ccccc3)c3ccccc3n2)c1,18
2,FC(F)(F)c1ccc(CNc2nc(NCc3ccccc3)c3ccccc3n2)cc1,26
3,CCN(CC)CCOc1cccc2c(NCc3ccccc3)nc(N3CCOc4ccccc43)nc12,8 (inactive)
4,c1ccc(CNc2nc(N3CCOc4ccccc43)nc3ccsc23)cc1,1.4 (inactive)
5,COc1cccc2c(NCc3ccccc3)nc(NCc3cccs3)nc12,24
6,Cc1ccc(CNc2nc(NCc3ccccc3)c3ccccc3n2)cc1,13 (inactive)
7,COc1cccc(CNc2nc(NCc3ccccc3)c3ccccc3n2)c1,3.3 (inactive)
8,OCCOc1cccc2c(NCc3ccccc3)nc(N3CCOc4ccccc43)nc12,1.3 (inactive)
9,COc1cccc2c(NCc3ccccc3)nc(NCc3ccccc3)nc12,12 (inactive)
10,c1ccc(CNc2nc(N3CCOc4ccccc43)nc3ccccc23)cc1,1.6 (inactive)

# The next lines start with the values.
row,maximal fold activation,Structure (SMILES)
1,1.6 (inactive),COc1cccc2c(NCc3ccccc3)nc(-n3c(N)nc4cc(Cl)c(Cl)cc43)nc12
2,5.9 (inactive),Fc1cccc(CNc2nc(NCc3ccccc3)c3ccccc3n2)c1
3,29,COc1cccc2c(NCc3ccccc3)nc(-n3c(N)nc4ccccc43)nc12
4,16,COc1cccc2c(NCc3ccccc3)nc(Nc3nc4ccccc4n3C)nc12
5,7.3 (inactive),Clc1cccc(Nc2nc(NCc3ccccc3)c3ccccc3n2)c1
6,15 (inactive),Fc1cccc(Nc2nc(NCc3ccccc3)c3ccccc3n2)c1
7,1.6 (inactive),COc1cccc2c(NCc3ccccc3)nc(N3CCOc4ccccc43)nc12
